Source: PubChem BioAssay (several laboratories)
Sampled rows, rich in hits. Any-hit rate of the full collection: about 1.6%.
ABHD5-PLIN5 inh: blocks binding of human ABHD5 to perilipin-5; Q00G26+Q8WTS1; Split G. princeps luciferase complementation, luminescence, 4 h; inhibition, % at 4 µM; actives 0.78% (n = 360,000); AID 602281;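 active means inhibition above the mean inhibition across every tested compound plus 3 SD, cut at about 22% in these data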;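 further: 0% = DMSO only wells and the 100% control is not disclosed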
TLR9-MyD88 inh: TLR9-MyD88 interaction inhibition | Q9NR96+Q99836 | CHO BLA complementation TLR9-MyD88, CCF4 FRET ratio | inhibition, % at 4.98 µM | actives 0.21% (n = 340,000);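 active means inhibition above the mean over all tested compounds plus 3 SD, cut at about 21% in these data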;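 further: 0% = DMSO only wells and 100% = clavulanate BLA inhibitor control wells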
TLR4-MyD88 BLA: TLR4-MyD88 interaction inhibition in cells; HeLa CL3-4 TLR4/MyD88 BLA complementation, FRET ratio; O00206+Q99836; inhibition, % at 8.4 µM; actives 0.18% (n = 200,000); in the data active means inhibition above about 25%;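 further: 0% = vehicle and 100% = reference inhibitor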
B2AR ag: activates human beta-2 adrenergic receptor causing internalization; P07550; response, % (test concentration not listed); AID 504454; Am2.2-beta2AR cells, FAP receptor internalization, flow cytometry; actives 0.43% (n = 340,000);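 active means response above a set limit, near 3 SD of response in nonfluorescent compounds, cut at about 42% in these data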
Target sequence (P07550 whole entry, looked up): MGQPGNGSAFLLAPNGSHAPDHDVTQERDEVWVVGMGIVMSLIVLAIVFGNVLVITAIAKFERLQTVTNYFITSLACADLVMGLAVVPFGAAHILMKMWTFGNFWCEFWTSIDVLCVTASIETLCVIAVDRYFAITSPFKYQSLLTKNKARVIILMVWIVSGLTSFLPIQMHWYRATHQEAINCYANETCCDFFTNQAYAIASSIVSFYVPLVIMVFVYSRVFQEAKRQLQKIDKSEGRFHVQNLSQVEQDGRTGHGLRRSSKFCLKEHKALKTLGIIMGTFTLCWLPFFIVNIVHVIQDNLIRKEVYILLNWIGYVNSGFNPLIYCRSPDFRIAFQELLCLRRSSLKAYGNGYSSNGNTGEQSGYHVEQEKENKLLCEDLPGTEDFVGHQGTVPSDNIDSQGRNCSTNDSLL
NOD2-RIPK2 inh: blocks binding of human NOD2 to RIPK2; CHO BLA complementation NOD2-RIPK2, CCF4 ratio; actives 0.38% (n = 360,000); AID 624267; O43353; inhibition, % at 4.98 µM; in the data active means inhibition above about 21%;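 further: 0% = vehicle only and 100% = reference blocker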
Dynein transport: blocks dynein driven cargo transport along microtubules. z-score, hits read low. 3617.4 mouse cells, GR-EGFP nuclear translocation imaging; test concentration mostly 20 µM; stimulated with dexamethasone, 1 µM; active compounds read low. actives 0.47% (n = 220,000). AID 1381;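 active means plate z-score of nuclear minus cytoplasmic receptor signal below a set negative limit, without overly bright fluorescence or cell loss, cut at about -3.5 in these data, passing the limit was not always enough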;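 further: z-score of nuclear minus cytoplasmic ring GR-EGFP intensity difference per well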
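Buffer or medium: tet-free, stripped-serum medium; reagent: dexamethasone at 1.0 µM final, 30 min; incubation: 48 h induction, 1 h compound, 30 min dex at 37 °C; measured by: formaldehyde fixation, Hoechst nuclear stain, 10x automated fluorescence imaging; read-out: nuclear-to-cytoplasmic GR-EGFP distribution per well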
* = called active by the depositor; nt = no result shown.

SMILES	ABHD5-PLIN5 inh	TLR9-MyD88 inh	TLR4-MyD88 BLA	B2AR ag	NOD2-RIPK2 inh	Dynein transport
C#CCOCCOCCOCCNc1nc(N2CCN(C(=O)[C@H](CCCCN)n3cc([C@@H](N)C(C)CC)nn3)CC2)nc(N2CCN(C(=O)[C@H](Cc3cc4ccccc4[nH]3)n3cc([C@@H](N)CC(C)C)nn3)CC2)n1 (some centres not stated)	24*	6	-15	-4	-3	0.56
CN(CCOc1ccccc1)C(=O)c1cc(S(=O)(=O)N2CCCCC2)ccc1Cl	-8	-2	nt	-4	-5	nt
CC1COC(=C2C(=O)OCC2C)C1 (configuration not stated)	-5	-4	nt	nt	-15	nt
O=c1cc(-c2ccccc2)[nH]n1-c1ccccc1	-9	-4	nt	-4	-6	nt
O=C(Nc1ccccc1)Nc1sccc1-c1nc2ccccc2s1	-12	nt	nt	26	-8	-0.26
CCCCNC(=O)C1c2ccccc2OCC(=O)N1CCc1c[nH]c2ccccc12 (configuration not stated)	0	nt	nt	nt	-4	nt
Cc1cccc(NS(=O)(=O)c2ccc(NC(=O)CN(c3cc([N+](=O)[O-])ccc3C)S(C)(=O)=O)cc2)c1	32*	0	-7	30	-7	-0.12
CCOc1ccc(N=C2NC(=O)/C(=C/C(=O)OC)S2)cc1	23*	3	-3	14	-8	-0.83
COc1ccc(C(c2c(O)ccc3ccccc23)N2CCOCC2)c(OC)c1 (configuration not stated)	96*	1	-6	18	48*	-1.3
COc1ccc(C(C(=O)NC2CCCC2)n2c(Cc3cc(F)cc(F)c3)nc3ccccc32)cc1 (configuration not stated)	-6	nt	nt	nt	0	nt
COc1ccc2[nH]c(=O)c(CN(Cc3ccco3)Cc3nnnn3Cc3ccccc3)cc2c1	20	-3	2	8	-6	-0.73
COC(=O)C1OC(OC2CC[C@]3(C)C(CC[C@@]4(C)[C@@H]3CC=C3[C@@H]5CC(C)(C)CC[C@]5(C(=O)OC5OC(CO)C(O)C(O)C5O)CC[C@]34C)C2(C)C)C(O)C(O)C1O[C@H]1OCC(O)C(O)C1O (some centres not stated)	33*	-4	nt	-13	-4	nt
C=CCSc1nc2ccccc2n1C(=O)/C=C/c1ccc(OC)c(OC)c1	9	0	-1	34	2	-5.1*
O=C(COC(=O)/C=C/c1ccc(Cl)cc1)NC1CCCCCC1	3	-7	nt	44*	9	nt
O=C(/C=C/c1cc[n+](CC(=O)c2ccc3cccc4c3c2CC4)cc1)c1ccc2cccc3c2c1CC3	23*	-10	nt	74*	-9	-0.59
COc1ccc(C2(CNC(=O)/C=C/c3ccco3)CCCC2)cc1OC	35*	7	4	-3	-6	-0.13
COC(=O)[C@]12CCCCC=C1N(CCC1=CCCCC1)C(=O)[C@H](CC(=O)NCc1cccc(C(F)(F)F)c1)C2	-10	nt	nt	nt	4	nt
CCOC(=O)CSC1=NC(=O)/C(=C/c2ccc(OC)cc2)S1	-17	5	12	69*	4	-2.6
COc1ccccc1C(CNC(=O)C(CCSC)NC(=O)c1ccccc1Cl)N1CCCC1 (configuration not stated)	15	1	nt	-4	-10	nt
Brc1ccc(CSc2nccn2-c2ccccc2)cc1	-1	10	-3	-9	22*	0.36
O=C(O)CCCCCN1C(=O)/C(=C/c2cn(-c3ccccc3)nc2-c2cccs2)SC1=S	-3	7	nt	11	0	nt
CC(NC(=O)COC(=O)Cc1cccs1)c1ccc(F)cc1 (configuration not stated)	4	16	nt	-4	-3	nt
Cc1ccc(Sc2ccc(/C=N/O)cc2[N+](=O)[O-])cc1	5	4	-7	58*	8	-0.26
O=C1c2cccc3cccc(c23)C(=O)N1c1ccc2ncccc2c1	3	3	-7	70*	6	-0.71
CC1=NNC(=O)/C1=C\c1cn(-c2ccccc2)nc1-c1ccc(F)cc1	6	0	3	108*	4	-1.5
SMILES	ABHD5-PLIN5 inh	TLR9-MyD88 inh	TLR4-MyD88 BLA	B2AR ag	NOD2-RIPK2 inh	Dynein transport
COc1ccc([C@H]2C[C@@H](O)[C@H](n3cc(COC(=O)c4ccccc4)nn3)CN2CC2CCCCC2)cc1	-13	0	nt	nt	-9	nt
CC(C)(C)NC(=O)C(c1ccc(C#N)cc1)n1c(=O)c(-c2ccccc2)nc2ccccc21 (configuration not stated)	3	nt	nt	nt	-4	nt
Cc1cccc(N2CCN(c3nc4ccccc4n4cnnc34)CC2)c1C	-1	-1	-7	42*	-2	-1.5
CCN1CCN(CCNC(=O)c2ccc(/C=C3\Sc4ccccc4N(Cc4ccccc4F)C3=O)cc2)CC1	17	6	-11	55*	12	0.22
CCCN(CC(=O)Nc1ccc(F)c(F)c1F)C(=O)c1ccc(N2CCCC2=O)cc1	1	-12	nt	-7	-18	nt
CC(=O)Nc1ccc(C2=NNC(=Nc3cccc(S(=O)(=O)N(C)C)c3)SC2)cc1	58*	-10	1	-3	-4	1.2
COc1ccc(C(C[N+](=O)[O-])c2c(-c3ccccc3)cc3ccccn23)c(OC)c1 (configuration not stated)	41*	-4	8	30	7	-1.4
NC(=O)c1ccc(N=Cc2ccc([N+](=O)[O-])s2)cc1	-12	4	9	24	-10	-4*
N#Cc1c(N2CCOCC2)nc(-c2ccco2)c2c1CCCC2	23*	0	-8	4	4	-0.68
O=C(Nc1ccc2c(c1)C(=O)OC2)c1ccccc1Cl	2	-4	nt	2	1	nt
Cc1cc(NC(=O)CCS(=O)(=O)c2nc(-c3ccccc3)cc(C(F)(F)F)n2)no1	42*	11	nt	30	23*	nt
O=C(CO/N=C/c1ccccc1O)N1CCc2ccccc21	-6	3	-12	72*	-8	0.93
COc1cccc(/C=C2\SC(=S)NC2=O)c1OS(=O)(=O)c1ccc(NC(C)=O)cc1	-3	4	-1	77*	-8	-1.2
Cc1ccc(S(=O)(=O)NCC(=O)OCC(=O)N(C)C2CCCCC2)cc1	-8	-9	nt	-7	-1	nt
CCOc1ccc2c(ccc(/C=C/c3cc(C)c4cccnc4c3O)[n+]2C)c1	26*	-27	nt	106*	-16	nt
CC(C)(CC(=O)O)CC(=O)O	17	4	nt	-6	-6	nt
CCC(C)Sc1ccc(-c2nc3ccccn3c2NCc2ccccc2)cc1OC (configuration not stated)	5	0	nt	35	2	nt
COCCCN1C(=O)C(CC(=O)NCCCN(C)C)CC(C(=O)N2CCCCCC2)=C1C (configuration not stated)	12	nt	nt	nt	-5	nt
Cc1[nH]c2ccccc2c1CC#N	1	4	nt	6	8	-0.72
Nc1ccn([C@@H]2O[C@H](CNCc3cc(Br)ccc3OCc3ccccc3)[C@@H](O)[C@H]2O)c(=O)n1	6	11	nt	nt	-10	nt
Fc1ccc(C[n+]2csc3ccccc32)cc1	54*	-4	-8	6	-2	0.46
